Measured values taken from ChEMBL document CHEMBL1777764, “Synthesis and evaluation of 1-(1H-indol-3-yl)ethanamine derivatives as new antibacterial agents” (Bioorg Med Chem, 2011).
Values after ≈ are worked out from the molar mass of the structure shown.

Experiments:
[1] = tested on: KB; assay: Cytotoxicity against human KB cells at 10 uM; assay type: cell-based
[2] = tested on: Streptococcus agalactiae; assay: Antibacterial activity against Streptococcus agalactiae ATCC 12400 after 18 hrs by broth microdilution method; assay type: functional; settings: ATCC 12400, 18 h
Procedure, shortened: (§1)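 Broth microdilution following ISO 20776-1:2006 and CLSI M07-A8, in Mueller-Hinton broth. Inoculum was 10^6 cfu/ml, with compound serial dilutions spanning 2 to 128 ug/ml and a compound-free growth control well. Plates were incubated 18 h at 37 °C. MIC was the lowest concentration giving complete inhibition of visible growth. Each compound was tested at least twice.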

[3] = tested on: Staphylococcus aureus; assay: Antibacterial activity against Staphylococcus aureus CIP 103428 after 18 hrs by broth microdilution method; assay type: functional; settings: CIP 103428, 18 h
Procedure, shortened: (§2)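 MIC by broth microdilution per ISO 20776-1:2006 and CLSI M07-A8. Inoculum 10^6 cfu/ml in Mueller-Hinton broth with compound serially diluted, final concentrations 2 to 128 ug/ml, duplicate rows, no-drug growth control. Incubation 18 h at 37 °C. MIC taken as lowest concentration giving complete inhibition of visible growth. Each compound tested at least twice.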

[4] = tested on: Staphylococcus aureus; assay: Antibacterial activity against methicillin-resistant Staphylococcus aureus ATCC 33592 after 18 hrs by broth microdilution method; assay type: functional; settings: ATCC 33592, 18 h; procedure, shortened: as §1
[5] = tested on: HCT-116; assay: Cytotoxicity against human HCT116 cells at 1 uM; assay type: cell-based; settings: hct-116, 1 µM
[6] = tested on: Staphylococcus aureus; assay: Antibacterial activity against methicillin-resistant Staphylococcus aureus CIP 65.25 after 18 hrs by broth microdilution method; assay type: functional; settings: CIP 65.25, 18 h; procedure, shortened: as §1
[7] = tested on: Staphylococcus aureus; assay: Antibacterial activity against Staphylococcus aureus ATCC 29213 after 18 hrs by broth microdilution method; assay type: functional; settings: ATCC 29213, 18 h; procedure, shortened: as §2
[8] = tested on: Streptococcus mitis; assay: Antibacterial activity against Streptococcus mitis CIP 103335 after 18 hrs by broth microdilution method; assay type: functional; settings: CIP 103335, 18 h
Procedure, shortened: as §1, with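 “broth […].” for “broth.”, “read after” for “incubated”, “with no” for “giving complete inhibition of”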

[9] = tested on: Enterococcus faecalis; assay: Antibacterial activity against Enterococcus faecalis ATCC 29212 after 18 hrs by broth microdilution method; assay type: functional; settings: ATCC 29212, 18 h; procedure, shortened: as §1
[10] = tested on: Staphylococcus aureus; assay: Antibacterial activity against Staphylococcus aureus ATCC 25923 after 18 hrs by broth microdilution method; assay type: functional; settings: ATCC 25923, 18 h; procedure, shortened: as §2
[11] = tested on: Serratia marcescens; assay: microbe, parasite or virus in culture; settings: CIP 103551, 18 h
[12] = tested on: Staphylococcus epidermidis; assay: Antibacterial activity against Staphylococcus epidermidis ATCC 12228 after 18 hrs by broth microdilution method; assay type: functional; settings: ATCC 12228, 18 h; procedure, shortened: as §2
[13] = tested on: Streptococcus pneumoniae; assay: Antibacterial activity against Streptococcus pneumoniae ATCC 49619 after 18 hrs by broth microdilution method; assay type: functional; settings: ATCC 49619, 18 h
Procedure, shortened: (§3)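 MIC by broth microdilution per ISO 20776-1:2006 and CLSI M07-A8. Inoculum 10^6 cfu/ml in Mueller-Hinton broth […]. Compound serially diluted, final 2 to 128 ug/ml, duplicate rows, no-drug growth control. Read after 18 h at 37 °C as lowest concentration fully inhibiting visible growth. At least two experiments.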

[14] = tested on: Staphylococcus aureus; assay: Antibacterial activity against vancomycin intermediate Staphylococcus aureus […] after 18 hrs by broth microdilution method; assay type: functional; procedure, shortened: as §1
[15] = tested on: HCT-116; assay: Cytotoxicity against human HCT116 cells at 10 uM; assay type: cell-based; settings: hct-116, 10 µM
[16] = tested on: Streptococcus pyogenes; assay: Antibacterial activity against Streptococcus pyogenes CIP 104226 after 18 hrs by broth microdilution method; assay type: functional; settings: CIP 104226, 18 h; procedure, shortened: as §1
[17] = tested on: Escherichia coli; assay: Antibacterial activity against Escherichia coli ATCC 25922 after 18 hrs by broth microdilution method; assay type: functional; settings: ATCC 25922, 18 h; procedure, shortened: as §1
[18] = tested on: Haemophilus influenzae; assay: Antibacterial activity against Haemophilus influenzae ATCC 49766 after 18 hrs by broth microdilution method; assay type: functional; settings: ATCC 49766, 18 h
Procedure, shortened: as §1, with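 “broth […].” for “broth.”, “read after” for “incubated”, “with no” for “giving complete inhibition of”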

[19] = tested on: Enterococcus faecium; assay: Antibacterial activity against Enterococcus faecium CIP 54.32 after 18 hrs by broth microdilution method; assay type: functional; settings: CIP 54.32, 18 h; procedure, shortened: as §1
[20] = tested on: MRC5; assay: Cytotoxicity against human MRC5 cells at 1 uM; assay type: cell-based; settings: mrc5, 1 µM
[21] = tested on: Staphylococcus aureus; assay: Antibacterial activity against Staphylococcus aureus ATCC 6538 after 18 hrs by broth microdilution method; assay type: functional; settings: ATCC 6538, 18 h; procedure, shortened: as §2
[22] = tested on: MRC5; assay: Cytotoxicity against human MRC5 cells at 10 uM; assay type: cell-based; settings: mrc5, 10 µM
[23] = tested on: Klebsiella pneumoniae; assay: microbe, parasite or virus in culture; settings: ATCC 35657, 18 h
[24] = tested on: Acinetobacter baumannii; assay: microbe, parasite or virus in culture; settings: ATCC 19606 = CIP 70.34 = JCM 6841, 18 h
[25] = tested on: Staphylococcus epidermidis; assay: Antibacterial activity against Staphylococcus epidermidis CIP 103627 after 18 hrs by broth microdilution method; assay type: functional; settings: CIP 103627, 18 h; procedure, shortened: as §2
[26] = tested on: Staphylococcus aureus; assay: Antibacterial activity against Staphylococcus aureus ATCC 9144 after 18 hrs by broth microdilution method; assay type: functional; settings: ATCC 9144, 18 h; procedure, shortened: as §2
[27] = tested on: Pseudomonas aeruginosa; assay: microbe, parasite or virus in culture; settings: CIP 5933, 18 h
[28] = tested on: Staphylococcus aureus; assay: Antibacterial activity against Staphylococcus aureus CIP 65.6 after 18 hrs by broth microdilution method; assay type: functional; settings: CIP 65.6, 18 h; procedure, shortened: as §2
[29] = tested on: Staphylococcus epidermidis; assay: Antibacterial activity against Staphylococcus epidermidis CIP 81.55 after 18 hrs by broth microdilution method; assay type: functional; settings: CIP 81.55, 18 h; procedure, shortened: as §2
[30] = tested on: Streptococcus pneumoniae; assay: Antibacterial activity against Streptococcus pneumoniae ATCC 6303 after 18 hrs by broth microdilution method; assay type: functional; settings: ATCC 6303, 18 h; procedure, shortened: as §3
[31] = tested on: KB; assay: Cytotoxicity against human KB cells at 1 uM; assay type: cell-based
[32] = tested on: Enterobacter cloacae; assay: microbe, parasite or virus in culture; settings: ATCC 13047, 18 h

| Compound | Activity [1] | MIC [2] | MIC [3] | MIC [4] | Activity [5] | MIC [6] | MIC [7] | MIC [8] | MIC [9] | MIC [10] | MIC [11] | MIC [12] | MIC [13] | MIC [14] | Activity [15] | MIC [16] | MIC [17] | MIC [18] | MIC [19] | MIC [30] | also measured |
| --- | --- | --- | --- | --- | --- | --- | --- | --- | --- | --- | --- | --- | --- | --- | --- | --- | --- | --- | --- | --- | --- |
| Cl.Cl.NCC(NO)c1c[nH]c2cc(F)ccc12 (centres undefined) | Non-toxic | 64 µg/mL | 16 µg/mL | 16 µg/mL | Non-toxic | 16 µg/mL | 16 µg/mL | 64 µg/mL | 128 µg/mL | 16 µg/mL | 64 µg/mL | 16 µg/mL | 64 µg/mL | 16 µg/mL | Non-toxic | 64 µg/mL | 64 µg/mL | > 128 µg/mL | 128 µg/mL | 64 µg/mL | Activity [20]: Non-toxic; MIC [21]: 16 µg/mL; Activity [22]: Non-toxic; MIC [23]: 64 µg/mL; MIC [24]: 64 µg/mL; MIC [25]: 16 µg/mL; MIC [26]: 16 µg/mL; MIC [27]: 64 µg/mL; MIC [28]: 16 µg/mL; MIC [29]: 16 µg/mL; Activity [31]: Non-toxic; MIC [32]: 64 µg/mL |
| Cl.Cl.NCC(NO)c1c[nH]c2ccccc12 (centres undefined) | Non-toxic | > 128 µg/mL | 32 µg/mL | 64 µg/mL | Non-toxic | 64 µg/mL | 32 µg/mL | > 128 µg/mL | > 128 µg/mL | 32 µg/mL | > 128 µg/mL | 32 µg/mL | > 128 µg/mL | 32 µg/mL | Non-toxic | > 128 µg/mL | > 128 µg/mL | > 128 µg/mL | > 128 µg/mL | > 128 µg/mL | Activity [20]: Non-toxic; MIC [21]: 32 µg/mL; Activity [22]: Non-toxic; MIC [23]: > 128 µg/mL; MIC [24]: > 128 µg/mL; MIC [25]: 32 µg/mL; MIC [26]: 32 µg/mL; MIC [27]: > 128 µg/mL; MIC [28]: 32 µg/mL; MIC [29]: 32 µg/mL; Activity [31]: Non-toxic; MIC [32]: > 128 µg/mL |
| CO/N=C(\C(=O)N[C@@H]1C(=O)N2C(C(=O)O)=C(COC(C)=O)CS[C@H]12)c1csc(N)n1 [CEFOTAXIME] |  | 0.016 µg/mL (≈ 0.0351 µM) |  |  |  |  |  | 0.016 µg/mL (≈ 0.0351 µM) | 0.5 µg/mL (≈ 1.1 µM) |  |  |  | 0.125 µg/mL (≈ 0.274 µM) |  |  | 0.016 µg/mL (≈ 0.0351 µM) |  | 0.032 µg/mL (≈ 0.0703 µM) | 0.5 µg/mL (≈ 1.1 µM) | 0.125 µg/mL (≈ 0.274 µM) |  |
| Cl.Cl.NCC(NO)c1c[nH]c2ccc(I)cc12 (centres undefined) | Non-toxic | 128 µg/mL | 16 µg/mL | 32 µg/mL | Non-toxic | 32 µg/mL | 16 µg/mL | 128 µg/mL | 128 µg/mL | 16 µg/mL | 64 µg/mL | 16 µg/mL | 64 µg/mL | 16 µg/mL | Non-toxic | 128 µg/mL | 32 µg/mL | 64 µg/mL | 128 µg/mL | 64 µg/mL | Activity [20]: Non-toxic; MIC [21]: 16 µg/mL; Activity [22]: Non-toxic; MIC [23]: 64 µg/mL; MIC [24]: 64 µg/mL; MIC [25]: 16 µg/mL; MIC [26]: 16 µg/mL; MIC [27]: 64 µg/mL; MIC [28]: 16 µg/mL; MIC [29]: 16 µg/mL; Activity [31]: Non-toxic; MIC [32]: 64 µg/mL |
